In assay [1] the test system is MCF7. Briefly: Cell cycle arrest in human MCF7 cells assessed as accumulation at G2/M phase at GI50 concentration after 48 hrs by propidium iodide-staining based flow cytometry. The format is functional. In outline: (§1)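 Cells were trypsinized, washed in cold PBS, and 1 x 10^6 cells stained with 20 µg/ml PI plus 200 µg/ml RNase for 30 min at room temperature in the dark. At least 1x 10^4 cells were analysed by flow cytometry. Mean±SD of three experiments in triplicate.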

Assay [2] concerns MCF7. Nature of the assay: Induction of apoptosis in human MCF7 cells assessed as necrotic cells at 5 x 10^-8 M after 72 hrs by Annexin V/propidium iodide double staining-based flow cytometry (reference value: 0.1%). The format is functional. In outline:
(§2)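 MCF-7 cells were grown in RPMI with 10% FBS, 2 mM L-glutamine and antibiotics at 37 °C in 5% CO2. They were seeded at 2.0 x 10^5 cells/cm2 in triplicate, left to adhere overnight, then treated for 72 h; DMSO 0.1% served as vehicle. Trypsinised cells at 2.0 x 10^5/mL were stained with annexin V-FITC and PI for 15 min at room temperature in the dark. At least 1.0 x 10^4 cells were gated into viable, early apoptotic, late apoptotic and necrotic quadrants.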
In general terms: A flow cytometer gives signals particle by particle.

In assay [3] the test system is MCF7. Nature of the assay: Induction of apoptosis in human MCF7 cells assessed as late apoptotic cells at 5 x 10^-8 M after 72 hrs by Annexin V/propidium iodide double staining-based flow cytometry (reference value: 0%). Type of assay: functional. The essentials: as §2
The subject of assay [4] is MCF7. Nature of the assay: Induction of apoptosis in human MCF7 cells assessed as viable cells at 5 x 10^-8 M after 72 hrs by Annexin V/propidium iodide double staining-based flow cytometry (reference value: 98.9%). Type of assay: functional. Particulars: MCF7, 72 h, read-out: Activity. The essentials: as §2
In assay [5] the target is Cyclin-dependent kinase 1/cyclin B1 (Homo sapiens, UniProt P06493). Nature of the assay: Inhibition of recombinant human full length His-tagged CDK1/cyclin B expressed in baculovirus expression system after 60 mins in presence of omnia peptide substrate by fluorescence based assay. The essentials:
(§3)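 Recombinant human CDK1/cyclin B in kinase buffer with Omnia peptide substrate, ATP and DTT, with inhibitor at 0.1–10 µM. Reactions ran for 60 min at 30 °C, with fluorescence read at ex 360/em 485 nm. Initial velocity came from the RFU-versus-time slope and was plotted against concentration for a dose-response IC50 fit. Values are mean±SD of two determinations.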

Assay [6] concerns the target Cyclin-dependent kinase 1/cyclin B1 (Homo sapiens) (UniProt P06493+P14635). Nature of the assay: Inhibition of recombinant human full length His-tagged CDK1/cyclin B expressed in baculovirus expression system at 0.1 to 10 uM after 60 mins in presence of omnia peptide substrate by fluorescence based assay. The essentials: as §3
The subject of assay [7] is MCF7. Nature of the assay: Cell cycle arrest in human MCF7 cells assessed as accumulation at G0/G1 phase at GI50 concentration after 48 hrs by propidium iodide-staining based flow cytometry (reference value: 63.5%). Type of assay: functional. The essentials:
as §1

Here are results for two compounds from ChEMBL document CHEMBL4190252, “Synthesis, antitumor activity and CDK1 inhibiton of new thiazole nortopsentin analogues” (Eur J Med Chem, 2017).

Calls of active or inactive are those of the source. No cut-off for these calls is given here.

Cyclin-dependent kinase 1/cyclin B1, sequence (P06493 whole entry): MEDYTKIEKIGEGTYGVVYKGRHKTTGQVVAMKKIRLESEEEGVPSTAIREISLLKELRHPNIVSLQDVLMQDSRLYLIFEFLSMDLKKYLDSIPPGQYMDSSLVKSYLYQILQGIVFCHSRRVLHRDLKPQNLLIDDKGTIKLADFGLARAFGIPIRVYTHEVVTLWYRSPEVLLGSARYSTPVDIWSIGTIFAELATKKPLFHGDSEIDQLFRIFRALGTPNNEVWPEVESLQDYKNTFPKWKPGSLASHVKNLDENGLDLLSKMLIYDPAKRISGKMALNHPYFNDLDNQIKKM
Cyclin-dependent kinase 1/cyclin B1, sequence (P14635 whole entry, further chain): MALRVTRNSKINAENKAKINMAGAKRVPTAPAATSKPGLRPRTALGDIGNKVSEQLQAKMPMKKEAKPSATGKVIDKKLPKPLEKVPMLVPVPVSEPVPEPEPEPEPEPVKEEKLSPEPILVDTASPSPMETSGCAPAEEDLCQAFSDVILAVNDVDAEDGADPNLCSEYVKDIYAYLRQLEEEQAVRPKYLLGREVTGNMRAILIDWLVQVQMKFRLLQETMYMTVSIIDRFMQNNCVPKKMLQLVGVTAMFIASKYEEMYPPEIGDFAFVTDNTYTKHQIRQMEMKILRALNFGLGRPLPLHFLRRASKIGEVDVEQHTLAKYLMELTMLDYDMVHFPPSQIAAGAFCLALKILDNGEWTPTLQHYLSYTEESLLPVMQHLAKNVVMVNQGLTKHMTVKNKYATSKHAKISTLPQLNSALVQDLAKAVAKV
Cyclin-dependent kinase 1/cyclin B1 (Homo sapiens), sequence (P06493 whole entry, looked up): as the sequence (P06493 whole entry) above
Cyclin-dependent kinase 1/cyclin B1 (Homo sapiens), sequence (P14635 whole entry, looked up): as the sequence (P14635 whole entry, further chain) above

What is called IC50 is the concentration that inhibits the measured activity by half. For `COCCn1cc(-c2nc(-c3c[nH]c4ncccc34)cs2)c2cc(OC)ccc21`, the results for the Activity in the assay with MCF7 [1], in the assay on MCF7 [2] and in the assay with MCF7 [3] were above 50%, 0% and 0.1%, respectively. Also, the viability at 0.05 µM in the assay on MCF7 [4] was 45.8%. Further, the IC50 in assay [5] turned out to be 1.14 µM.

In the case of `COCCn1cc(-c2csc(-c3c[nH]c4ccc(Br)cc34)n2)c2cccnc21`, the inhibition entry in assay [6] is “inactive”. Besides, in the assay on MCF7 [7], the Activity was 9%.
